The results in this text go back to ChEMBL document CHEMBL2202955, “Identification of Potent, Selective, Cell-Active Inhibitors of the Histone Lysine Methyltransferase EZH2” (ACS Med Chem Lett, 2012).

The target of experiment [1] is Histone-lysine N-methyltransferase EZH2 (Homo sapiens, UniProt Q15910). Description: Inhibition of EZH2-mediated nuclear H3K27 methylation in human HCC1806 cells after 72 hrs by immunofluorescence analysis. In kind it is cell-based. A digest of the protocol: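 HCC1806 breast cancer cells were exposed to compound for 72 h. Nuclear H3K27me3 was quantified by an immunofluorescence imaging assay and normalized to total H3. Values are the mean of at least three independent replicates.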
Histone-lysine N-methyltransferase EZH2, sequence (Q15910 whole entry): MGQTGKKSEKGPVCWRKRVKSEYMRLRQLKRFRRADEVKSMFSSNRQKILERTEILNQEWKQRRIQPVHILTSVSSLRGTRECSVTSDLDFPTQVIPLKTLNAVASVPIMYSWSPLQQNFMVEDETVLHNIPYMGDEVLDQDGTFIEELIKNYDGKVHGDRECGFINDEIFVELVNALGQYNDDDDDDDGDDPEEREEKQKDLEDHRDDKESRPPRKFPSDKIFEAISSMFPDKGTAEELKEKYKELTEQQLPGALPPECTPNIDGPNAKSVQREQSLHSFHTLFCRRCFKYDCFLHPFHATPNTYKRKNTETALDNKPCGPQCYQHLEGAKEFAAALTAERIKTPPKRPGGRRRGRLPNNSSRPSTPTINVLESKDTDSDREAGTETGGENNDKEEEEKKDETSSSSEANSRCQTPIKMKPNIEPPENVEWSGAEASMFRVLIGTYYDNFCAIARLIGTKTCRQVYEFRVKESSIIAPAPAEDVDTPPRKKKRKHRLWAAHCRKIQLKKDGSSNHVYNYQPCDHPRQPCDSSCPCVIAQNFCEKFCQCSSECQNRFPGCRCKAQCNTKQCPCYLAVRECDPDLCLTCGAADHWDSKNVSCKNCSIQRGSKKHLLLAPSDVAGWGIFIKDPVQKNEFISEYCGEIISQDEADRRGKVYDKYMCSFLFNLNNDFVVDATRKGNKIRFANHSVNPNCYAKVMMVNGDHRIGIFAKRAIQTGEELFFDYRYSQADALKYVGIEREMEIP

Experiment [2] concerns the target EZH2/SUZ12/EED/RBBP7/RBBP4. Description: Inhibition of PRC2 complex of FLAG-EZH2, EED, SUZ12, AEBP2 and RbAp48 using histone H3 peptide (21 to 44) as substrate and [3H]SAM after 30 mins. Type of experiment: protein-complex assay. The conditions noted are these: read-out: Ki(app).

`Cc1cc(C)c(CNC(=O)c2cc(C3CC3)cc3c2cnn3C(C)C)c(=O)[nH]1`: the IC50 in experiment [1] stood at 2510 nM. Besides, the Ki in experiment [2] came to 74 nM.
In the same order, the values of `Cc1cc(C)c(CNC(=O)c2cc(-c3ccnc(N4CCN(C)CC4)c3)cc3c2cnn3C(C)C)c(=O)[nH]1` are 2000 nM and 14 nM.

Broadly, the IC50 is the concentration needed to halve the response being measured. Low values mean greater potency in that assay, high ones weaker potency in that assay.
